Laboratory results: ChEMBL document CHEMBL1926663, “Identification of new aminoacid amides containing the imidazo[2,1-b]benzothiazol-2-ylphenyl moiety as inhibitors of tumorigenesis by oncogenic Met signaling” (Eur J Med Chem, 2012)
Calls of active or inactive are those of the source. The rule behind the calls is not given here.

Experiments:
[1] = target: Hepatocyte growth factor receptor (Homo sapiens) (UniProt P08581); test: Inhibition of Met-mediated scattering in HGF-stimulated […] MDCK cells at 10 uM pre-incubated overnight prior to HGF stimulation for 24 hrs measured after 24 to 48 hrs; type: cell-based
Outline: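 MDCK cells in DMEM with 2% FBS, 1000 cells/well, settled overnight; compounds 0.1–100 µM overnight at 37 °C, then HGF 20 ng/ml for 24 h; further 24–48 h; PBS wash, 4% PFA fix; scattered cells counted in 30 colonies; IC50 = 50% inhibition of scattering.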

MDCK [2] = test: Cytotoxicity against HGF-stimulated […] MDCK cells at 50 to 100 fold higher biologically active concentration; type: cell-based
[3] = Chemical stability in solid state; type: physicochemical
MDCK [4] = test: Cytotoxicity against HGF-stimulated […] MDCK cells at biologically active concentration; type: cell-based
[5] = Chemical stability in chloroform; type: physicochemical
[6] = Chemical stability in methanol; type: physicochemical
[7] = Chemical stability in DMSO; type: physicochemical
BaF3 = test: Antiproliferative activity against IL3-stimulated mouse BA/F3 cells at 1 uM after 48 hrs by cell titre blue based spectrophotometry; type: functional
Outline: (§1)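 Ba/F3 cells expressing active kinase forms, or IL3-dependent; 2×10^4 cells/well; 1/2 serial dilutions from 0 to 10 µM (text also gives 0.1–40 µM); 48 h at 37 °C; Cell Titer Blue; absorbance at 490 nm with cell-free blank for background; proliferation as % of untreated cells; triplicate.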

GTL 16 [8] = test: Cytotoxicity against serum-starved human GTL16 cells assessed as reduction of cell survival after 48 hrs by Cell Titer-Glo luminescent assay; type: functional, cell-based
[9] = target: Hepatocyte growth factor receptor (Homo sapiens) (UniProt P08581); details: 10 uM
[10] = target: Hepatocyte growth factor receptor (Homo sapiens) (UniProt P08581); details: BaF3; 1 uM
[11] = target: Hepatocyte growth factor receptor (Homo sapiens) (UniProt P08581); details: 1 uM
[12] = target: Macrophage-stimulating protein receptor (Homo sapiens) (UniProt Q04912); test: Inhibition of TEL-fused RON-mediated mouse BA/F3 cell proliferation at 1 uM after 48 hrs by cell titre blue based spectrophotometry; details: BaF3; outline: as §1
[13] = Antitumor activity against human GTL16 cells xenografted in nude mouse assessed as reduction tumor weight at 10 mg/kg, ip administered for every 2 days for 21 days (reference value: 865.4 348.9 mg); type: functional, GTL 16; details: route intraperitoneal
[14] = Antitumor activity against human GTL16 cells xenografted in nude mouse assessed as reduction tumor weight at 10 to 30 mg/kg, ip administered for every 2 days for 21 days; type: functional, GTL 16; design: scale not given: the % may be the effect or the level left; details: dose mg/kg 10-30; route intraperitoneal
Mus musculus = test: Toxicity in human GTL16 cells xenografted nude mouse assessed as reduction of body weight at 10 to 30 mg/kg, ip administered for every 2 days for 21 days; type: organism-based; design: dose 10-30 mg/kg, route intraperitoneal; details: in vivo
BT-474 [15] = test: Cytotoxicity against serum-starved human BT474 cells assessed as reduction of cell survival at 10 to 30 uM after 48 hrs by Cell Titer-Glo luminescent assay; type: functional, cell-based
Outline: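 Cells were held in serum-free medium for 24 h, then exposed to compound for 48 h. Viability was read by CellTiter-Glo luminescence, and data come from three independent experiments run in duplicate. BT474 was routinely maintained in RPMI with 4 mM L-glutamine, 10% FBS and penicillin/streptomycin at 37 °C under 5% CO2.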

[16] = target: Hepatocyte growth factor receptor (Homo sapiens) (UniProt P08581); details: HepG2, 10 uM
Hepatocyte = test: Cytotoxicity against hepatocytes assessed as reduction in cell viability at 100 uM after 24 hrs by Cell Titer-Glo luminescent assay; type: cell-based
Outline: (§2)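 Primary embryonic cortical neuron and hepatocyte cultures exposed to compound for 24 h; viability read by Cell Titer Glo luminescence; quadruplicate.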

MCF7 [17] = test: Cytotoxicity against serum-starved human MCF7 cells over-expressing ErbB2 cells assessed as reduction of cell survival at 10 to 30 uM after 48 hrs by Cell Titer-Glo luminescent assay; type: functional, cell-based
[18] = target: Epidermal growth factor receptor (Homo sapiens) (UniProt P00533); test: Inhibition of ErbB1 phosphorylation in human BT474 cells at 1 to 10 uM pretreated overnight prior to HGF stimulation by Western blot analysis; type: cell-based; details: BT-474
Outline: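 BT-474 cells starved, pretreated overnight with compound at 1, 3, 10 µM, then HGF 20 ng/ml; total extracts immunoblotted for phospho-ErbBs; ERK as loading control.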

HepG2 [19] = test: Cytotoxicity against serum-starved human HepG2 cells assessed as reduction of cell survival after 48 hrs by Cell Titer-Glo luminescent assay; type: functional, cell-based
[20] = Antitumor activity against human GTL16 cells xenografted in nude mouse assessed as reduction tumor weight at 30 mg/kg, ip administered for every 2 days for 21 days (reference value: 865.4 348.9 mg); type: functional, GTL 16; details: route intraperitoneal
[21] = Cytotoxicity against cortical neurons assessed as reduction in cell viability at 100 uM after 24 hrs by Cell Titer-Glo luminescent assay; details: cortical neurone; outline: as §2
HepG2 [22] = test: Cytotoxicity against serum-starved human HepG2 cells at 2 uM after 48 hrs by Cell Titer-Glo luminescent assay; type: functional, cell-based
GTL 16 [23] = test: Cytotoxicity against serum-starved human GTL16 cells at 2 uM after 48 hrs by Cell Titer-Glo luminescent assay; type: functional, cell-based
BT-474 [24] = test: Cytotoxicity against serum-starved human BT474 cells at 2 uM after 48 hrs by Cell Titer-Glo luminescent assay; type: functional, cell-based
MCF7 [25] = test: Cytotoxicity against serum-starved human MCF7 cells over-expressing ErbB2 cells at 2 uM after 48 hrs by Cell Titer-Glo luminescent assay; type: functional, cell-based
BT-474 [26] = test: Cytotoxicity against serum-starved human BT474 cells at 10 uM after 48 hrs by Cell Titer-Glo luminescent assay; type: functional, cell-based
MCF7 [27] = test: Cytotoxicity against serum-starved human MCF7 cells over-expressing ErbB2 cells at 10 uM after 48 hrs by Cell Titer-Glo luminescent assay; type: functional, cell-based
[28] = target: Hepatocyte growth factor receptor (Homo sapiens) (UniProt P08581); test: Inhibition of Met-mediated scattering in HGF-stimulated […] MDCK cells pre-incubated overnight prior to HGF stimulation for 24 hrs measured after 24 to 48 hrs; type: cell-based

| SMILES | Stability [3] | Stability [5] | Stability [6] | Stability [7] | Activity (MDCK [2]) | Activity (MDCK [4]) | also measured |
| --- | --- | --- | --- | --- | --- | --- | --- |
| O=C(Cc1cc(C(F)(F)F)cc(C(F)(F)F)c1)N[C@@H](Cc1ccccc1)C(=O)Nc1ccc(-c2cn3c(n2)sc2ccccc23)cc1 | Stable | Stable | Stable | Stable | Toxic | Non-toxic | Activity (BaF3): Active; Activity (GTL 16 [8]): Dose-dependent effect; inhibition [9]: 53%; inhibition [10]: Active; inhibition [11]: 21%; inhibition [12]: Active; Activity [13]: 268.8 mg; Activity [14]: 70%; Activity (Mus musculus): Non-toxic; Activity (BT-474 [15]): inactive; inhibition [16]: 30%; Activity (Hepatocyte): 28%; Activity (MCF7 [17]): inactive; inhibition [18]: inactive; Activity (HepG2 [19]): Dose-dependent effect; Activity [20]: 234.8 mg; Activity [21]: 12% |
| O=C(Cc1cc(F)cc(F)c1)NCCC(=O)Nc1ccc(-c2cn3c4c(sc3n2)CN(Cc2ccccc2)CC4)cc1 | Stable | Stable | Stable | Stable | – | – | – |
| Cc1[nH]c(/C=C2\C(=O)Nc3ccc(S(=O)(=O)N(C)c4cccc(Cl)c4)cc32)c(C)c1C(=O)N1CCN(C)CC1 | – | – | – | – | – | – | Activity (HepG2 [22]): Active; Activity (GTL 16 [23]): Active; Activity (BT-474 [24]): inactive; Activity (MCF7 [25]): inactive |
| O=C(Cc1cc(F)cc(F)c1)N[C@@H](CS)C(=O)Nc1ccc(-c2cn3c4c(sc3n2)CN(Cc2ccccc2)CC4)cc1 | Stable | Stable | Stable | Stable | – | – | – |
| COc1cc2ncnc(Nc3ccc(F)c(Cl)c3)c2cc1OCCCN1CCOCC1 | – | – | – | – | – | – | Activity (BT-474 [26]): Active; Activity (MCF7 [27]): Active |
| C[C@H](NC(=O)Cc1cc(F)cc(F)c1)C(=O)Nc1ccc(-c2cn3c4c(sc3n2)CCN(Cc2ccccc2)C4)cc1 | Stable | Stable | Stable | Stable | – | – | – |
| C[C@@H](NC(=O)Cc1cc(F)cc(F)c1)C(=O)Nc1ccc(-c2cn3c4c(sc3n2)CCN(Cc2ccccc2)C4)cc1 | Stable | Stable | Stable | Stable | – | – | – |
| O=C(Cc1cc(F)cc(F)c1)NCCC(=O)Nc1ccc(-c2cn3c4c(sc3n2)CCN(Cc2ccccc2)C4)cc1 | Stable | Stable | Stable | Stable | – | – | – |
| O=C(Cc1cc(C(F)(F)F)cc(C(F)(F)F)c1)N[C@@H](Cc1ccccc1)C(=O)Nc1ccc(-c2cn3c(n2)sc2cc(Br)ccc23)cc1 | Stable | Stable | Stable | Stable | Toxic | Non-toxic | – |

Now from value to molecule, other results behind:

| Stability [3] | Stability [5] | Stability [6] | Stability [7] | SMILES | Activity (MDCK [2]) | Activity (MDCK [4]) | also measured |
| --- | --- | --- | --- | --- | --- | --- | --- |
| Stable | Stable | Stable | Stable | Cc1ccc(CC(=O)N[C@@H](Cc2ccccc2)C(=O)Nc2ccc(-c3cn4c(n3)sc3ccccc34)cc2)cc1 | Toxic | Non-toxic | inhibition [1]: 30% |
| Stable | Stable | Stable | Stable | Cc1ccc(C[C@H](NC(=O)Cc2cc(C)cc(C)c2)C(=O)Nc2ccc(-c3cn4c(n3)sc3ccccc34)cc2)cc1 | – | – | – |
| Stable | Stable | Stable | Stable | Cc1cc(C)cc(CC(=O)N[C@@H](Cc2ccccc2)C(=O)Nc2ccc(-c3cn4c(n3)sc3ccccc34)cc2)c1 | Toxic | Non-toxic | Activity (GTL 16 [8]): Dose-dependent effect; Activity (BT-474 [15]): inactive; Activity (MCF7 [17]): inactive; Activity (HepG2 [19]): Dose-dependent effect |
| Stable | Stable | Stable | Stable | Cc1cc(C)cc(CC(=O)N[C@@H](Cc2ccccc2)C(=O)Nc2ccc(-c3cn4c5c(sc4n3)CN(Cc3ccccc3)CC5)cc2)c1 | – | – | – |
| Stable | Stable | Stable | Stable | Cc1cc(C)cc(CC(=O)N[C@H](Cc2ccccc2)C(=O)Nc2ccc(-c3cn4c(n3)sc3ccccc34)cc2)c1 | Toxic | Non-toxic | – |
| Stable | Stable | Stable | Stable | Cc1cc(C)cc(CC(=O)N[C@@H](Cc2ccccc2)C(=O)Nc2ccc(-c3cn4c5c(sc4n3)CCCC5)cc2)c1 | – | – | – |
| Stable | Stable | Stable | Stable | O=C(Cc1cc(C(F)(F)F)cc(C(F)(F)F)c1)N[C@H](Cc1ccccc1)C(=O)Nc1ccc(-c2cn3c(n2)sc2ccccc23)cc1 | Toxic | Non-toxic | Activity (GTL 16 [8]): Dose-dependent effect; Activity (BT-474 [15]): inactive; Activity (MCF7 [17]): inactive; Activity (HepG2 [19]): Dose-dependent effect |
| Stable | Stable | Stable | Stable | Cc1cc(C)cc(CC(=O)N[C@@H](Cc2ccc(O)cc2)C(=O)Nc2ccc(-c3cn4c(n3)sc3ccccc34)cc2)c1 | – | – | – |
| Stable | Stable | Stable | Stable | Cc1cc(C)cc(CC(=O)N[C@H](Cc2ccccc2)C(=O)Nc2ccc(-c3cn4c5c(sc4n3)CN(Cc3ccccc3)CC5)cc2)c1 | – | – | – |
| Stable | Stable | Stable | Stable | O=C(Cc1cc(F)cc(F)c1)N[C@@H](Cc1ccccc1)C(=O)Nc1ccc(-c2cn3c(n2)sc2ccccc23)cc1 | Toxic | Non-toxic | Activity (GTL 16 [8]): Dose-dependent effect; Activity (BT-474 [15]): inactive; Activity (MCF7 [17]): inactive; Activity (HepG2 [19]): Dose-dependent effect |
| Stable | Stable | Stable | Stable | Cc1cc(C)cc(CC(=O)NCC(=O)Nc2ccc(-c3cn4c(n3)sc3ccccc34)cc2)c1 | – | – | inhibition [28]: inactive |
| Stable | Stable | Stable | Stable | Cc1ccc(C[C@H](NC(=O)Cc2cc(C(F)(F)F)cc(C(F)(F)F)c2)C(=O)Nc2ccc(-c3cn4c(n3)sc3ccccc34)cc2)cc1 | – | – | – |
